Shown are actives, neighbours in structure and some others; about 2.7% of the full set was active somewhere.
ARFGAP1 inhibitor = rat ARFGAP1 inhibition; 360,000 compounds, 0.26% hits; AID 651572; Q62848; inhibition, % at 16.5 µM; Arfgap1-stimulated ARF1 GTP hydrolysis, GDP FP detection;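 active = inhibition above a per-plate limit, mean inhibition of low control wells plus 3 SD, cut at about 25% in these data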
Target sequence (Q62848 1-136 limits assumed): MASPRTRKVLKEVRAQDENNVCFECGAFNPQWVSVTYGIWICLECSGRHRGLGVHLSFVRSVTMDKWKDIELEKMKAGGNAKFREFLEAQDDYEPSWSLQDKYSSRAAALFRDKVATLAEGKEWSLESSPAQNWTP
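Assay system: purified rat His6-Arfgap1 residues 1-136 (GAP domain); Reagent: human Δ17 ARF1 bound to GTP; Dosing: 16.5 µM single point, 1.26% DMSO; Times: GTP hydrolysis reaction 2 h at 25 °C; Signal: FP, GDP Alexa 633 tracer displaced from anti-GDP antibody, 620/688 nm; Measure: % inhibition from polarization.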
pPAFAH FP inh = inhibitors of human plasma PAF acetylhydrolase (pPAFAH) | Q13093 | recombinant pPAFAH, FP-rhodamine probe fluorescence polarization | inhibition, % at 3.39 µM | 330,000 compounds, 1.5% hits;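 active = inhibition above the mean inhibition across the screen plus 3 SD, cut at about 25% in these data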;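 also: inhibitors block binding of the rhodamine activity-based probe so polarization drops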
PAFAH1B3 FP inh = blocks human PAF acetylhydrolase 1B catalytic subunit 3; Q15102; recombinant PAFAH1B3, FP-rhodamine probe, fluorescence polarization; inhibition, % at 3.39 µM; 340,000 compounds, 0.28% hits; AID 492972;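 active = inhibition above the screen-wide average of all tested compounds plus 3 SD, cut at about 25% in these data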
Target sequence (Q15102 whole entry, looked up): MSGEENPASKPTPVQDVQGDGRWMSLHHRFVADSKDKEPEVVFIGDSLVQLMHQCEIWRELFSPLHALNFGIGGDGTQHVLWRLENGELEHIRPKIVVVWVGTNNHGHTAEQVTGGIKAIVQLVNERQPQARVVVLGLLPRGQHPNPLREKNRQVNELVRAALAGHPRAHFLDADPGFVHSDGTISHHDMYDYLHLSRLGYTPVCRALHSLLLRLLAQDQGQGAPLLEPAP
ASAP1 GAP inh = ASAP1 ArfGAP inhibition. Q9ULH1. ASAP1-stimulated ARF1 GTP hydrolysis, GDP FP detection. inhibition, % at 16.5 µM. 360,000 compounds, 0.19% hits. AID 624377; in the data active = inhibition above about 25%
PAFAH2 inh = PAFAH2 (human) inhibition | recombinant PAFAH2, FP-rhodamine activity probe, fluorescence polarization | 340,000 compounds, 0.99% hits | AID 492956 | inhibition, % at 3.39 µM;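 active = inhibition above the mean over all tested compounds plus 3 SD, cut at about 30% in these data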;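 also: inhibitors block probe labeling of enzyme so polarization drops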
PAFAH1B2 FP inh = inhibitors of human PAFAH1B2. recombinant PAFAH1B2, FP-rhodamine activity probe, fluorescence polarization. 340,000 compounds, 1.2% hits. P68402. inhibition, % at 3.39 µM;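 active = inhibition above the mean of all tested compounds plus 3 SD, cut at about 24% in these data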
Target sequence (P68402 whole entry, looked up): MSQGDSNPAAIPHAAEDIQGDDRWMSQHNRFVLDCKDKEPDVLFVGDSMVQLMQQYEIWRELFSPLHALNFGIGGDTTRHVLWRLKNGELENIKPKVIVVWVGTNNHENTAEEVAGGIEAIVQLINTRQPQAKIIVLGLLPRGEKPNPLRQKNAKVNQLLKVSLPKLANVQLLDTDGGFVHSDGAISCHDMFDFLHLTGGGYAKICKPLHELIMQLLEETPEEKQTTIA
Hits are given with their value; . = inactive; / = no result given; + = active, no number.

SMILES | ARFGAP1 inhibitor | pPAFAH FP inh | PAFAH1B3 FP inh | ASAP1 GAP inh | PAFAH2 inh | PAFAH1B2 FP inh
O=C(NCCCCC(NC(=O)c1ccccc1)C(=O)O)OCc1ccccc1 (stereo not drawn) | . | / | / | . | / | /
COc1cc(/C=C/C(=O)OCC(=O)Nc2cccc(F)c2)ccc1O | . | 28 | . | . | 93 | .
CC(C)CNc1cccc2c1S(=O)(=O)N[C@@H](C)CO2 | . | / | / | . | / | /
NS(=O)(=O)c1ccc(Nc2nc(-c3ccc(O)cc3O)cs2)cc1 | . | 26.6 | . | . | . | .
CCC(C)N(Cc1ccc(OC)cc1OC)S(=O)(=O)c1cc(Br)ccc1Br (stereo not drawn) | . | / | / | . | / | /
O=C1C(C=Nc2ccccc2O)=C(O)c2ccccc21 | . | . | . | . | . | .
COc1cccc(-c2ccc3c(c2)[C@@H]2C[C@H]4[C@@H](CN2CC3)[C@H](C)ON4C)c1 | . | / | / | . | / | /
O=C1CCNc2cc3ccccc3cc21 | / | 31 | . | / | . | .
CCCCc1c(-c2ccccc2OC)ncn1Cc1ccc(OC)cc1 | . | / | / | . | / | /
CCOC(=O)N1CCN(S(=O)(=O)N2CCCC(C(=O)NCc3ccc(C)cc3)C2)CC1 (stereo not drawn) | . | / | / | . | / | /
O=C(OCC(=O)N1CCCCC1)c1cc2ccccc2cc1O | . | . | . | . | . | .
Cc1ccc(/C=C2\SC(N3CCN(C(c4ccccc4)c4ccccc4)CC3)=NC2=O)o1 | . | 27 | . | . | . | .
NC(=O)CCN(C(=O)c1cccc(S(=O)(=O)N2CCc3ccccc32)c1)c1ccccc1 | . | . | . | . | . | 27
Cc1ccc(C)c(NC(=O)CSc2ccc(S(=O)(=O)N3CCCC3)cn2)c1 | . | . | . | . | . | .
C[C@H](CO)N1C[C@H](C)[C@@H](CN(C)C(=O)c2ccncc2)OCc2cn(nn2)CCCC1=O | . | / | / | . | / | /
O=C(COC(=O)c1nc(Cl)ccc1Cl)Nc1ncc(Cl)cc1Cl | . | . | 51.0 | . | 52.3 | 60.6
COc1ccc2[nH]c(O)c(N=NC(=O)Cc3cccs3)c2c1 | . | 25 | . | . | . | .
CC1(O)C(=O)C2(C)C=CC1C1C(=O)N(c3ccccc3)C(=O)C12 (stereo not drawn) | . | / | / | . | / | /
COc1ccc(-n2c(SCC#N)nnc2-c2ccc(NS(=O)(=O)c3ccc(C)cc3)cc2)cc1 | / | 26.1 | . | / | . | .
C[C@H](O)[C@@H]1C(=O)N2CCc3c([nH]c4c(-c5ccccc5)cccc34)[C@@H]2C[C@@H]1N(C)C(=O)/C=C/c1ccccc1 | . | / | / | . | / | /
COc1ccccc1/C=C1\SC(=S)N(NS(=O)(=O)c2ccccc2)C1=O | . | . | . | . | . | .
O=C(O)c1ccc(-c2ccc(/C=c3/sc4nc5ccccc5n4c3=O)o2)cc1Cl | . | 27 | 26 | . | . | .
CCn1c2ccccc2c2cc(NC(=O)c3ccccc3-c3ccccc3C(=O)O)ccc21 | . | 33.3 | . | . | . | .
COc1ccc(/C=N/NC(=O)c2cccnc2)c2ccccc12 | . | . | 199 | . | + | 155
C/C(=N/NC(=O)c1ccc(C)s1)c1cccc(NC(=O)COc2ccc(Cl)cc2Cl)c1 | . | . | . | . | . | .
SMILES | ARFGAP1 inhibitor | pPAFAH FP inh | PAFAH1B3 FP inh | ASAP1 GAP inh | PAFAH2 inh | PAFAH1B2 FP inh
COc1ccc(C)cc1NC(=O)COC(=O)Cc1c[nH]c2ccccc12 | . | / | / | . | / | /
Oc1ccc(N2CCN(C(c3cccs3)c3nnnn3CCc3ccccc3)CC2)cc1 (stereo not drawn) | . | 30.1 | . | . | . | .
COc1cc(C(=O)OCC(=O)NC2CCCC2)cc(OC)c1OC | . | . | . | . | . | .
Cc1ccc(S(=O)(=O)N2Cc3ccccc3CC2C(=O)Nc2ccc3c(c2)OCO3)cc1 (stereo not drawn) | . | 28.2 | . | . | . | .
COc1ccc(-c2ccc3c(N)c(C(=O)c4cccc(OC)c4)sc3n2)cc1 | . | 34 | . | . | . | .
COC(=O)c1ccc(N2NC(=O)/C(=C/c3ccc(-c4ccc(Cl)c(C(=O)O)c4)o3)C2=O)cc1 | . | / | . | . | . | .
Cc1nn(-c2ccccc2)c(C)c1/C=C/C(=O)OCC(=O)Nc1ccc(C(N)=O)cc1 | . | . | . | . | . | .
CCCCn1c(N)c(N(CC(C)C)C(=O)c2ccc(S(=O)(=O)N3CCC(C)CC3)cc2)c(=O)[nH]c1=O | . | 31.9 | . | . | . | .
O=C(Cn1nnc(N2CCCCC2)n1)NN=Cc1ccccc1O | . | / | / | . | / | /
Cc1cccc(N2CCN(C(=O)c3ccc4nc(-c5ccco5)c(-c5ccco5)nc4c3)CC2C)c1 (stereo not drawn) | . | 26.3 | . | . | . | .
CCOc1ccc(NC(=O)CC(=O)Nc2ccc(OCC)cc2)cc1 | . | . | . | . | . | .
C#CCN1C(=O)S/C(=C\c2ccc(-c3ccc(C(=O)O)cc3C)o2)C1=O | . | 30.7 | . | . | . | .
CCN(C(=O)CSc1nnc(-c2ccc3c(c2)OCO3)o1)C1CCS(=O)(=O)C1 (stereo not drawn) | . | . | . | . | . | 32
CCc1ccc(-c2cc(C(=O)Nn3cnnc3)c3ccccc3n2)cc1 | . | . | . | . | . | 71.8
CC(C)(C)C(=O)c1c(N)[nH]c(C(=O)c2ccccc2)c1-c1ccc([N+](=O)[O-])cc1 | . | / | / | . | / | /
CCCc1cc(=O)n2[nH]c(-c3ccc(Cl)cc3)cc2n1 | . | . | . | . | . | .
COc1ccc2c(c1)[nH]c1c(N3CCN(Cc4ccc5c(c4)OCO5)CC3)ncnc12 | . | 31 | . | . | . | .
CN(C(=O)COC(=O)c1cncc(Br)c1)C1CCCCC1 | . | . | . | . | . | .
NS(=O)(=O)c1ccc(Nc2nc3ccccc3nc2NS(=O)(=O)c2cccc([N+](=O)[O-])c2)cc1 | . | 30.7 | . | . | . | .
O=C(O)C(c1ccccc1)N1C(=O)/C(=C\c2ccc(O)c(O)c2)SC1=S (stereo not drawn) | . | 30.2 | . | . | . | .
CCc1cccc(Nc2cnn(C34C[C@@H]5C[C@@H](CC(CC(=O)O)(C5)C3)C4)c(=O)c2Cl)c1 | . | . | . | . | . | 32
CC1CCN(S(=O)(=O)c2ccc3c4c2CC(=O)N4CC(C)S3)CC1 (stereo not drawn) | . | 27 | . | . | 62 | .
CC(C)=NOC(=O)c1ccc(-c2ccccc2)cc1 | . | 30 | . | . | . | .
COC(=O)C1=C(C)N(Cc2ccc(C(F)(F)F)cc2)C(=NCc2ccccc2)NC1c1cccc(Cl)c1 (stereo not drawn) | . | / | / | . | / | /
COC(=O)c1c(-c2ccc(OC)cc2)c2c(c3c4cc(OC)ccc4n(S(=O)(=O)c4ccc(C)cc4)c13)C(=O)N(C)C2 | . | / | / | . | / | /
CSCCC(NS(=O)(=O)c1ccc(Cl)cc1)C(=O)OCC(=O)N(C(C)C)C(C)C (stereo not drawn) | . | . | . | . | . | .
O=C(OCc1nnc(-c2ccccc2)o1)c1ccc([N+](=O)[O-])s1 | . | . | 30.5 | . | 31.0 | .
CN(C(=O)COC(=O)c1cc([N+](=O)[O-])ccc1N1CCCC1)C1CCS(=O)(=O)C1 (stereo not drawn) | . | . | . | . | . | .

Screens: PubChem BioAssay, The Scripps Research Institute Molecular Screening Center
